Activity calls are given as the source filed them. No cut-off for these calls is given here.
System: Plasmodium falciparum
Experiment: Anti-malarial activity against Plasmodium falciparum trophozoites assessed as induction of morphological changes at 5 uM
Assay type: functional, organism-based
Details: not given

In the case of `C=CCOC[C@H]1Cc2c(n(Cc3ccccc3)c3ccccc23)[C@@H]2C[C@@H](C=C)CC(=O)N12`, the Activity is reported as “Active”.
With `O=C1CCC[C@H]2c3c(c4ccccc4n3Cc3ccccc3)C[C@H](COCc3ccccc3)N12` the Activity was “Active”.

System: Plasmodium falciparum
Experiment: Anti-malarial activity against intraerythrocytic ring stage culture of chloroquine-resistant Plasmodium falciparum Dd2 after 48 hrs by lactate dehydrogenase assay
Assay type: functional, organism-based
Details: Dd2, 48 h
In short: (§1)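 Sorbitol-synchronised ring-stage parasites at 2% haematocrit and 1% parasitaemia, kept at 37 °C in 1% O2/3% CO2/96% N2, were given five-fold drug dilutions from 100 mM DMSO stocks for 48 h. Growth reference wells had no drug, and 0% wells had artemether at 100 nM. LDH was read with Malstat/APAD plus NBT/PES (1 h, dark, room temperature, A650). IC50 came from log dose–response curves of mean growth, n ≥ 6.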

`O=C1C=CC[C@H]2c3c(c4ccccc4n3Cc3ccccc3)C[C@H](COCc3ccccc3)N12` and `O=C1CCC[C@H]2c3c(c4ccccc4n3Cc3ccccc3)C[C@H](COCc3ccccc3)N12` are within 1.5-fold of each other in IC50: 3.6 µM for the first, 3.5 µM for the second.

`COC[C@@H]1Cc2c(n(C)c3ccccc23)[C@H]2CCCC(=O)N12` and `COC[C@H]1Cc2c(n(C)c3ccccc23)[C@@H]2CCCC(=O)N12` are within 1.5-fold of each other in IC50: 30 µM for the first, 29 µM for the second.

`C=CCOC[C@H]1Cc2c(n(Cc3ccccc3)c3ccccc23)[C@@H]2CC=CC(=O)N12` and `C=CCOC[C@H]1Cc2c(n(Cc3ccccc3)c3ccccc23)[C@@H]2CCCC(=O)N12` are within 1.5-fold of each other in IC50: 1.7 µM for the first, 1.3 µM for the second.

`C=CCOC[C@H]1Cc2c(n(CC3CCCCC3)c3ccccc23)[C@@H]2CCCC(=O)N12` and `C=CCOC[C@H]1Cc2c(n(CC3CCC3)c3ccccc23)[C@@H]2CCCC(=O)N12` are within 1.5-fold of each other in IC50: 9 µM for the first, 7 µM for the second.

Going from `C=CCOC[C@H]1Cc2c(n(Cc3ccccc3)c3ccccc23)[C@@H]2C[C@@H](C=C)CC(=O)N12` to `C=CCOC[C@@H]1Cc2c(n(Cc3ccccc3)c3ccccc23)[C@H]2CCCC(=O)N12`, the IC50 rises from 1.1 µM to 35 µM (32-fold).

First: O=C1CCC[C@H]2c3c(c4ccccc4n3Cc3ccccc3)C[C@H](COCC3CCCCC3)N12
Second: CCCOC[C@H]1Cc2c(n(Cc3ccccc3)c3ccccc23)[C@@H]2CCCC(=O)N12
The IC50 of the first is 6.8-fold higher: 19 µM for the first, 2.8 µM for the second.

Compared with `C=CCOC[C@H]1Cc2c(n(Cc3ccccc3)c3ccccc23)[C@@H]2CCCCN12`, `COC[C@H]1Cc2c(n(Cc3ccccc3)c3ccccc23)[C@@H]2CCCCN12` is 2.2-fold higher in IC50: 1.5 µM for the first, 3.3 µM for the second. The first is the more potent here.

`O=C1CCC[C@@H]2c3[nH]c4ccccc4c3C[C@@H](CO)N12` and `O=C1CCC[C@H]2c3[nH]c4ccccc4c3C[C@H](CO)N12` are within 1.5-fold of each other in IC50: 71 µM for the first, 56 µM for the second.

Compared with `COC[C@@H]1Cc2c(n(Cc3ccccc3)c3ccccc23)[C@H]2CCCC(=O)N12`, `COC[C@H]1Cc2c(n(Cc3ccccc3)c3ccccc23)[C@@H]2CCCC(=O)N12` is 25-fold lower in IC50: 32 µM for the first, 1.3 µM for the second.

`C=CCOC[C@H]1Cc2c(n(CC=C)c3ccccc23)[C@@H]2CCCC(=O)N12` and `C=CCOC[C@@H]1Cc2c(n(CC=C)c3ccccc23)[C@H]2CCCC(=O)N12` are within 1.5-fold of each other in IC50: 13 µM for the first, 16 µM for the second.

First: C=C[C@H]1CC(=O)N2[C@@H](COCc3ccccc3)Cc3c(n(Cc4ccccc4)c4ccccc34)[C@@H]2C1
Second: C=C[C@@H]1CC(=O)N2[C@H](COCc3ccccc3)Cc3c(n(Cc4ccccc4)c4ccccc34)[C@H]2C1
The IC50 of the first is 1.5-fold lower: 13 µM for the first, 20 µM for the second. The first is the more potent here.

Compared with `O=C1CCC[C@H]2c3c(c4ccccc4n3Cc3ccccc3)C[C@H](CO)N12`, `O=C1CCC[C@@H]2c3c(c4ccccc4n3Cc3ccccc3)C[C@@H](COCc3ccccc3)N12` is 2.4-fold higher in IC50: 5 µM for the first, 12 µM for the second. The first is the more potent here.

Compared with `C=CCOC[C@H]1Cc2c(n(Cc3ccncc3)c3ccccc23)[C@@H]2CCCC(=O)N12`, `C=CCn1c2c(c3ccccc31)C[C@H](CO)N1C(=O)CCC[C@@H]21` is 20-fold higher in IC50: 2.1 µM for the first, 41 µM for the second. The first is the more potent here.

System: Plasmodium falciparum
Experiment: Anti-malarial activity against intraerythrocytic ring stage culture of chloroquine-sensitive Plasmodium falciparum 3D7 after 48 hrs by lactate dehydrogenase assay
Assay type: functional, organism-based
Details: 3D7, 48 h
In short: as §1

`C=CCOC[C@H]1Cc2c(n(Cc3ccccc3)c3ccccc23)[C@@H]2CCCC(=O)N12` and `COC[C@H]1Cc2c(n(Cc3ccccc3)c3ccccc23)[C@@H]2CCCC(=O)N12` are within 1.5-fold of each other in IC50: 1700 nM for the first, 2300 nM for the second.

Molecule `COC[C@H]1Cc2c(n(C)c3ccccc23)[C@@H]2CCCC(=O)N12` has an IC50 of 41000 nM.
